High-throughput results from PubChem BioAssay.
RAM network inh – inhibitors of the yeast RAM network | S. cerevisiae dse1pr::URA3 reporter, 5-FOA growth OD615, 2 d; analog-sensitive cbk1-as2 kinase mutant strain | inhibition, % at 50 µM | hit rate 1.8% among 190,000;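 active = inhibition above a set limit, 3 SD over mean compound inhibition, cut at about 8.4% in these data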;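 also: 0% = DMSO-only wells with no growth and 100% = 10 µM 1-NA-PP1 full growth; inhibition rescues growth on 5-FOA so higher OD means more RAM inhibition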
Yeast life ext – yeast lifespan extension; S. cerevisiae growth with nicotinamide, OD615; deaD strain in restrictive glucose medium; inhibition of the nicotinamide effect, % at 10 µM; hit rate 0.68% among 130,000; AID 775;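 active = inhibition above a set limit, placed 3 SD over the median of all compounds, cut at about 26% in these data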;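 also: 0% = nicotinamide-treated wells and 100% = cells grown without nicotinamide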
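System: DeaD-strain S. cerevisiae / Buffer or medium: CSMM-D, restrictive glucose (dextrose) synthetic minimal medium / Probe or stimulus: nicotinamide, 1.5 mM, co-present with compound / Compound: one concentration, 10 µM, DMSO 0.25% / Incubation: 48 h compound exposure at 30 °C, humidified / Technique: optical density (absorbance) at 615 nm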
KCC2 mod – KCC2 (human) Cl- transport modulation; B-score of Tl+ flux slope (higher = more flux/activation; lower = inhibition) at 10 µM; hit rate 2.2% among 190,000; Q9H2X9; KCC2 cells, thallium flux FluoZin-2 fluorescence;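 active = thallium flux slope and its plate-corrected score both differing from the plate sample mean at a set confidence after two filtering rounds, in either direction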;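 also: slope of fluorescence scaled to starting intensity during 10 to 20 s after thallium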
Target sequence (Q9H2X9 whole entry, looked up): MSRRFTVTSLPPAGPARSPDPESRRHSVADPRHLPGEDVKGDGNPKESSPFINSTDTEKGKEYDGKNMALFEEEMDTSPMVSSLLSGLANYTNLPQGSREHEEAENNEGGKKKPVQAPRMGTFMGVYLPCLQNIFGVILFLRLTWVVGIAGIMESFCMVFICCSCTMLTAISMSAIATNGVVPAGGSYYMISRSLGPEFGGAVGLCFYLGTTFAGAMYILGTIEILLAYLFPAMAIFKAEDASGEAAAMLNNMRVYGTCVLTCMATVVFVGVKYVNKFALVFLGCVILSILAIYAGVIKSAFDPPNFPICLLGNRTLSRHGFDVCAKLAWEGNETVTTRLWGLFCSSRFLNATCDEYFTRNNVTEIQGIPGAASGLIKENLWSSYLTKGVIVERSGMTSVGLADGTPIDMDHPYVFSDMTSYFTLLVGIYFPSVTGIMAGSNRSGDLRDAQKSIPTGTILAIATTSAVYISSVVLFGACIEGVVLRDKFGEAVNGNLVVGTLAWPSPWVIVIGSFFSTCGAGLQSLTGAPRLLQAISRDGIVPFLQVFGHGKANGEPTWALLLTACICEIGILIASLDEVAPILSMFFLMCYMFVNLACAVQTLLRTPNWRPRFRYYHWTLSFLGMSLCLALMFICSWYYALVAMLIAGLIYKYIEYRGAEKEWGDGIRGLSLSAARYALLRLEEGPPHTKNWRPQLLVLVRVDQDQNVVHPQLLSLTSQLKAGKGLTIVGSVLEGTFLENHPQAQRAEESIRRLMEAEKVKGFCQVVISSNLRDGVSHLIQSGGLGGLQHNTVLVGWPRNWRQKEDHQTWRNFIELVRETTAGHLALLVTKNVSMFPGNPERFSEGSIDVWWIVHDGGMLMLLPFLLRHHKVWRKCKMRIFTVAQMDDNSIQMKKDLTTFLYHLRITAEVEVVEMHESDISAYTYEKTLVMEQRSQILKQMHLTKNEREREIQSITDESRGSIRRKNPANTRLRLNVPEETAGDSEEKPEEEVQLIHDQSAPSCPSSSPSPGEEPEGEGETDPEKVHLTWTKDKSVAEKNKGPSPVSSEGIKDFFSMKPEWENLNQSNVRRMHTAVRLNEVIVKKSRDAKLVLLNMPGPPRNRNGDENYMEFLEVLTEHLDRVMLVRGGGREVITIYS
WT yeast gro inh – growth inhibition of WT yeast, mitochondrial fusion screen; mitochondrial fusion phenotypic screen, WT strain; AID 1362; hit rate 2.1% among 190,000; inhibition, % at 10 µM; in the data active = inhibition above about 58%; tested in S. cerevisiae
Yeast growth inh – reduces growth of yeast BB579 in restrictive medium. S. cerevisiae BB579 growth, OD615, 48 h. inhibition, % at 10 µM. hit rate 0.51% among 140,000;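 active = inhibition above a set limit, 3 SD over the mean compound inhibition, cut at about 44% in these data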
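controls = amphotericin B 10 µg/mL, positive | assay system = DeaD yeast strain BB579 | schedule = 48 h compound exposure at 30 °C after 4 h preincubation | detection = OD615 turbidity measurement | medium = restrictive CSMM-D medium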
KCC2 sec1 – KCC2 (human) modulation, secondary assay; HEK293-KCC2, thallium flux, FluoZin2 fluorescence; active compounds read high; normalised thallium flux (F/F0 slope) at 10 µM; shares compounds with KCC2 mod; hit rate 15% among 3,700;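 active = thallium flux slope above the same plate's solvent-only control mean plus 3 SD; inconclusive = the two replicate wells disagree; inactive = no significant difference from solvent-only control wells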
KCC2 bumet counter – thallium flux despite bumetanide block in KCC2 cells, secondary assay 3; HEK293-KCC2 + bumetanide/ouabain, thallium flux FluoZin2; active compounds read high; AID 1714; normalized thallium flux at 10 µM; shares compounds with KCC2 mod; hit rate 49% among 3,700;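 active = thallium entry rate above the same plate's blocked-transporter control wells by more than 3 SD; inconclusive = the two repeat wells disagree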;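 also: raw slope of fluorescence over initial fluorescence between 10 and 20 s after thallium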
KCC2 secondary2 – confirmation of human KCC2 transport modulators. shares compounds with KCC2 mod. HEK293-KCC2, thallium flux FluoZin2 fluorescence; actives lie on both sides; F/F0 rise rate, 10–20 s post-thallium. normalized thallium flux at 10 µM. hit rate 23% among 3,700;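 active = thallium flux slope more than 3 SD above or below the plate's solvent-only control mean, mostly below; inconclusive = the two repeat wells disagreed; inactive = no significant shift from solvent-only controls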;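 also: raw slope with 0.1% DMSO as baseline and bumetanide as block control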
HEK293 Tl flux – acts in parental HEK cells, KCC2 counter-screen; shares compounds with KCC2 mod; thallium flux rate (normalised fluorescence) at 10 µM; hit rate 46% among 3,700; HEK293 parental cells, thallium flux FluoZin2, ouabain; baseline-ratio fluorescence slope, 10–20 s after thallium; AID 1716;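 active = thallium flux rate significantly above the same plate's solvent-only control wells, beyond their mean plus 3 SD; inconclusive = the two replicate wells gave conflicting results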
KCC2 retest ouab – confirmation of human KCC2 modulators with ouabain. shares compounds with KCC2 mod. HEK293-KCC2, thallium flux FluoZin2 fluorescence; bidirectional: low = inhibitor, high = activator. raw Tl+ flux slope (below DMSO = inhibition, above = activation) at 10 µM. hit rate 48% among 3,700;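 active = thallium flux slope beyond 3 SD from same-plate DMSO control mean in most replicates, usually higher, sometimes lower; inconclusive = repeat tests gave conflicting results; inactive = no significant difference from controls in most replicates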;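 also: slope of initial-normalized fluorescence between seconds 10 and 20 after thallium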
HEK counter2 – acts in parental HEK cells, second KCC2 counter-screen; shares compounds with KCC2 mod; HEK293 parental, thallium flux FluoZin-2 fluorescence slope; thallium flux slope at 10 µM; hit rate 33% among 3,700;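 active = thallium flux slope above the same plate's solvent-control mean plus 3 SD in both duplicate wells; inconclusive = duplicate wells that disagreed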;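 also: run without ouabain in cells lacking the KCC2 cotransporter; slope of fluorescence scaled to its starting value between 10 and 20 s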
* = called active by the depositor; ? = inconclusive; nt = not tested or not shown. Hits are enriched below; roughly 5.5% of the tested compounds scored in any of these assays.

SMILES	RAM network inh	Yeast life ext	KCC2 mod	WT yeast gro inh	Yeast growth inh	KCC2 sec1	KCC2 bumet counter	KCC2 secondary2	HEK293 Tl flux	KCC2 retest ouab	HEK counter2
Cc1ccc(CNC(=O)c2ccc(N3CCCC3=O)cc2)cc1	5	-8	-4.3*	8	-53	0.016	0.0046	0.029	0.0074	0.017	0.011
CCCCN1C(=O)C(O)=C(C(C)=O)C1c1ccccc1 (stereo not drawn)	1	-8	nt	-6	-37	nt	nt	nt	nt	nt	nt
COc1ccc(N2CCN(C(=O)C3CCC(Cn4c(=S)[nH]c5ccccc5c4=O)CC3)CC2)cc1 (stereo not drawn)	2	-1	2.8*	41	-42	0.0065	0.014*	0.038	0.014*	?	0.015*
O=C(O)c1ccccc1C(=O)Nc1ccc(Oc2cccc3ccccc23)cc1	4	nt	-1.7	-22	nt	nt	nt	nt	nt	nt	nt
CCN(C(=S)Nc1ccc(C(C)=O)cc1)C1CCCCC1	-1	nt	0.71	3	nt	nt	nt	nt	nt	nt	nt
COc1cc(C(=O)NC(=S)Nc2ccc3c(c2)C(=O)N(C)C3=O)cc(OC)c1OC	4	1	-0.13	-5	-32	nt	nt	nt	nt	nt	nt
COCCn1c(N2CCN(c3ccc(OC)cc3)CC2)nc2c1c(=O)n(C)c(=O)n2C	0	-8	nt	17	-58	0.0088	0.0056	0.031	0.0078	0.018	0.011
C/C(=N\Nc1nc2ccc(Cl)cc2o1)c1ccccc1	nt	nt	10*	nt	nt	0.0064	0.0049	0.033	0.013*	0.022	0.015*
Cc1c(C(=O)NCCSCc2ccccc2Cl)cccc1[N+](=O)[O-]	1	-10	-1.8	13	-37	nt	nt	nt	nt	nt	nt
Cc1ccc(C)c(N(C)C(=O)COc2cc(=O)n(C)c3ccccc23)c1	1	-2	-4.1*	-2	-5	0.0082	0.0055	0.029	0.0063	0.021	0.0092
c1coc(Cn2c(-c3ccco3)nc3ccccc32)c1	1	-18	-1.8	-4	-27	nt	nt	nt	nt	nt	nt
Cc1c(C2Nc3ccccc3NC3=C2C(=O)CC(C)(C)C3)cnn1C (stereo not drawn)	0	nt	0.41	-16	-33	nt	nt	nt	nt	nt	nt
CCS(=O)(=O)N1Cc2ccccc2CC1C(=O)Nc1nnc(SCc2ccc(F)cc2)s1 (stereo not drawn)	4	3	1.2	40	-2	nt	nt	nt	nt	nt	nt
CC(=O)Nc1ccc(N2CCOCC2)c([N+](=O)[O-])c1	2	nt	0.26	-3	nt	nt	nt	nt	nt	nt	nt
O=C(CSc1nc2ncc(Cl)cc2[nH]1)N(Cc1ccccc1)C1CCS(=O)(=O)C1 (stereo not drawn)	1	nt	-0.34	10	nt	nt	nt	nt	nt	nt	nt
CCc1ccc(CNC(=O)Cn2nc(-c3ccc(C)cc3)ccc2=O)cc1	2	nt	-2.4	40	nt	nt	nt	nt	nt	nt	nt
COc1ccc(NC(=O)CSc2nnc(NC(=O)c3ccccc3C(=O)O)s2)cc1	7	nt	-0.79	6	nt	nt	nt	nt	nt	nt	nt
O=C(CSc1ncnc2c(-c3ccc(Cl)cc3)nsc12)c1ccccc1	6	1	nt	78*	-44	0.014*	0.028*	0.029	0.018*	?	0.01*
CCOC(=O)c1c(NC(=O)Cn2nc(C(=O)O)c3ccccc3c2=O)sc(CC)c1C	3	nt	0.084	1	nt	nt	nt	nt	nt	nt	nt
Cc1cc2ncc(C(=O)Nc3ccsc3C(=O)O)c(C)n2n1	1	nt	0.38	10	nt	nt	nt	nt	nt	nt	nt
O=C(CNC(=S)NC(=O)c1ccc(Br)o1)c1ccccc1	4	0	5.7*	0	-6	0.014*	0.047*	0.034	0.041*	0.037*	0.016*
Cc1ccc(CSCCNC(=O)c2ccc(C)cc2)cc1	4	nt	-3.8*	-15	nt	0.0066	0.0047	0.024*	0.0077	0.016*	0.01
Cc1ccccc1NC(=O)N1CCN(S(=O)(=O)c2ccccc2)CC1	3	nt	nt	7	nt	nt	nt	nt	nt	nt	nt
Cc1cc(=O)[nH]c2ccc(Cl)cc12	-1	-7	nt	-16	-26	0.0098	0.0052	0.037	0.0044	0.021	0.011
Cc1cc(NC(=S)NC(=O)c2ccco2)c2ccccc2n1	1	nt	29*	21	nt	?	0.084*	0.066*	0.056*	0.071*	0.058*
SMILES	RAM network inh	Yeast life ext	KCC2 mod	WT yeast gro inh	Yeast growth inh	KCC2 sec1	KCC2 bumet counter	KCC2 secondary2	HEK293 Tl flux	KCC2 retest ouab	HEK counter2
COc1ccc(NC(=S)NCc2ccco2)cc1	0	-1	1.1	-5	-48	nt	nt	nt	nt	nt	nt
Cc1onc(-c2ccccc2)c1C(=O)N/N=C/c1cccc(O)c1	0	1	-0.42	9	-18	nt	nt	nt	nt	nt	nt
Cc1cc(S(=O)(=O)N2CCCC(C(=O)Nc3ccc(C(=O)O)cc3)C2)ccc1Cl (stereo not drawn)	7	nt	0.7	-1	nt	nt	nt	nt	nt	nt	nt
C=C(C)CNC(=S)N/N=C(\C)c1ccc(OC)cc1	1	-6	3.4	41	-2	nt	nt	nt	nt	nt	nt
CN(C(=O)c1ccc(OC2CCN(CCc3ccccc3)CC2)cc1)C1CCCCC1	1	nt	0.087	9	nt	nt	nt	nt	nt	nt	nt
Cc1cc(Cl)ccc1OCCCC(=O)NCCN1C(=O)S/C(=C\c2cccnc2)C1=O	8	-4	-0.62	-3	-23	nt	nt	nt	nt	nt	nt
O=C(O)CSc1ncnc2sc3c(c12)CCC3	1	-28	7.8*	18	-23	0.016*	0.035*	0.031	0.016*	0.037*	0.012*
O=C(Cn1nnc2ccccc21)OCC(=O)c1ccc(Cl)c(Cl)c1	1	nt	0.77	2	-2	nt	nt	nt	nt	nt	nt
Cc1sc2nc(C3CC3)nc(SCC(=O)N3CCCc4ccccc43)c2c1C	9.2*	-7	8.5*	38	-6	0.011	0.019*	0.032	0.013*	?	0.012*
CCNc1ccc(Br)cc(C(=O)/C=C/c2ccc(Cl)cc2Cl)c1=O	4	nt	0.69	-3	-52	nt	nt	nt	nt	nt	nt
O=C(CSc1nnc(-c2c[nH]c3ccccc23)o1)N1CCCCC1	2	-3	-3.1*	-17	-32	0.0086	?	0.029*	0.0046	0.021*	0.012
CCCn1nnc(NC(=O)c2ccc(F)cc2)n1	0	-21	-4.1*	38	-4	?	?	0.03	0.007	0.024	0.01
CCOc1ccc(N2C(=O)C3Sc4[nH]c(=O)sc4C(/C=C/c4ccccc4)C3C2=O)cc1 (stereo not drawn)	5	6	-5.6*	-11	-31	0.0067	?	0.019*	0.0083	0.015*	0.011
Cc1c(-c2ccccc2)oc2c(C(=O)OCC(=O)Nc3ccc(C(N)=O)cc3)cccc2c1=O	5	-4	-5*	-3	-20	0.0092	0.0054	0.033	?	0.016*	0.011
CCc1nnc(NC(=O)CSc2ncc(-c3ccccc3)n2CC)s1	1	-4	-0.71	2	-32	nt	nt	nt	nt	nt	nt
Oc1c(Cl)cc(Cl)cc1/C=N/Nc1ncc(Br)cn1	3	nt	0.13	0	nt	nt	nt	nt	nt	nt	nt
